From ChEMBL document CHEMBL1137942, “Design, synthesis, and biological activity of novel, potent, and selective (benzoylaminomethyl)thiophene sulfonamide inhibitors of c-Jun-N-terminal kinase” (J Med Chem, 2004)

Columns and labels:
[1] = molecular target: Dual specificity mitogen-activated protein kinase kinase 6 (Homo sapiens) (UniProt P52564); assay: Percentage activity of human MKK6 in the presence of 10 uM of compound and 10 uM of ATP in comparison with control
[2] = molecular target: 3-phosphoinositide-dependent protein kinase 1 (Homo sapiens) (UniProt O15530); assay: Percentage activity of human PDK1 in the presence of 10 uM of compound and 10 uM of ATP in comparison with control
[3] = molecular target: Serine/threonine-protein kinase N2 (Homo sapiens) (UniProt Q16513); assay: Percentage activity of human PRK2 in the presence of 10 uM of compound and 10 uM of ATP in comparison with control
[4] = molecular target: Tyrosine-protein kinase CSK (Homo sapiens) (UniProt P41240); assay: Percentage activity of human CSK in the presence of 10uM of compound and 10uM of ATP in comparison with control
[5] = molecular target: Protein kinase C gamma type (Homo sapiens) (UniProt P05129); assay: Percentage activity of human PKC gamma in the presence of 10 uM of compound and 10 uM of ATP in comparison with control
[6] = molecular target: Mitogen-activated protein kinase 1 (Homo sapiens) (UniProt P28482); assay: Percentage activity of human MAPK2 in the presence of 10 uM of compound and 10 uM of ATP in comparison with control
Sequence of Mitogen-activated protein kinase 1 (Homo sapiens) (P28482 whole entry): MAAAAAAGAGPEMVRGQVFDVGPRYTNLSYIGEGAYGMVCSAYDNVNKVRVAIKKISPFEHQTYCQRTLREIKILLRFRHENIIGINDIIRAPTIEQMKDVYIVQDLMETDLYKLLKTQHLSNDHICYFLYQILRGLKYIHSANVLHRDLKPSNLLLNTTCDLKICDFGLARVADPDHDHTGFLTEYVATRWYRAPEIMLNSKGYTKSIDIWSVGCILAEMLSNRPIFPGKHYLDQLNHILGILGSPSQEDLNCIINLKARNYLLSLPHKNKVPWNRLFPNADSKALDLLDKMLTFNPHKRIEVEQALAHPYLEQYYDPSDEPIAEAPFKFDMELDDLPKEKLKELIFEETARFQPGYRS

[7] = molecular target: Mitogen-activated protein kinase 13 (Homo sapiens) (UniProt O15264); assay: Percentage activity of human SAPK4 in the presence of 10 uM of compound and 10 uM of ATP in comparison with control
[8] = molecular target: MAP kinase-activated protein kinase 2 (Homo sapiens) (UniProt P49137); assay: Percentage activity of human MAPKAP-K2 in the presence of 10uM of compound and 10uM of ATP in comparison with control
Sequence of MAP kinase-activated protein kinase 2 (Homo sapiens) (P49137 whole entry, looked up): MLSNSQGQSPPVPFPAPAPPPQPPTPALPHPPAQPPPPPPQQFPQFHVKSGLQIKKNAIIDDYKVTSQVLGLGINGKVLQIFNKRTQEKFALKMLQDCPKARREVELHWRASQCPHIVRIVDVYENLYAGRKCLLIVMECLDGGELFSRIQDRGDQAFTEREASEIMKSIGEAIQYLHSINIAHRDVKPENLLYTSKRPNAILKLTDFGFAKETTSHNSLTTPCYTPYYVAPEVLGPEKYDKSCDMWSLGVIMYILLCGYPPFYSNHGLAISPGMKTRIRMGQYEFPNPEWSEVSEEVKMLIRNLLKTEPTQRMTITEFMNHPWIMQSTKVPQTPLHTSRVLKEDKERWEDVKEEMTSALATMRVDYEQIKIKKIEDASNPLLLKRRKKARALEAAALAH

[9] = molecular target: MAP kinase-activated protein kinase 5 (Homo sapiens) (UniProt Q8IW41); assay: Percentage activity of human PRAK in the presence of 10 uM of compound and 10 uM of ATP in comparison with control
[10] = molecular target: Mitogen-activated protein kinase 9 (Homo sapiens, UniProt P45984); assay: Inhibition of human JNK2
Sequence of Mitogen-activated protein kinase 9 (P45984 whole entry): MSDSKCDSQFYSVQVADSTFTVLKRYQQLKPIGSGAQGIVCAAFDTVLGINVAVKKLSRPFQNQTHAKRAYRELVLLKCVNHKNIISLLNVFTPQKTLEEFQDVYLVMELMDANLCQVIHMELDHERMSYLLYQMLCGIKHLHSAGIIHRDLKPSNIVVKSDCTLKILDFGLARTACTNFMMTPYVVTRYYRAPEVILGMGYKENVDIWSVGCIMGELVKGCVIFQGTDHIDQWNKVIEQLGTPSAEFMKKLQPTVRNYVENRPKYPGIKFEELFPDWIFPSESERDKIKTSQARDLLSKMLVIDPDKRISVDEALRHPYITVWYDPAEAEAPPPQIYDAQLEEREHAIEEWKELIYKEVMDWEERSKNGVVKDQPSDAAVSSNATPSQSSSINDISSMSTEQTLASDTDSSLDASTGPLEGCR
Summary of the method: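 Radiometric SPA kinase assay: 0.5 µg recombinant preactivated GST-JNK2, 1 µg biotinylated GST-c-Jun, and 2 µM [33P]γ-ATP (2 nCi/µL). Buffer was 50 mM Tris-HCl pH 8.0, 10 mM MgCl2, 1 mM DTT and 100 µM NaVO4, with or without inhibitor, 120 min at rt. Stopped with streptavidin SPA beads, 5 mM EDTA, 0.1% Triton X-100 and 50 µM ATP in PBS; 60 min. Beads were centrifuged, washed, and counted by scintillation.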

[11] = molecular target: RAC-alpha serine/threonine-protein kinase (Homo sapiens) (UniProt P31749); assay: Percentage activity of human PKB alpha in the presence of 10 uM of compound and 10 uM of ATP in comparison with control
Sequence of RAC-alpha serine/threonine-protein kinase (Homo sapiens) (P31749 whole entry): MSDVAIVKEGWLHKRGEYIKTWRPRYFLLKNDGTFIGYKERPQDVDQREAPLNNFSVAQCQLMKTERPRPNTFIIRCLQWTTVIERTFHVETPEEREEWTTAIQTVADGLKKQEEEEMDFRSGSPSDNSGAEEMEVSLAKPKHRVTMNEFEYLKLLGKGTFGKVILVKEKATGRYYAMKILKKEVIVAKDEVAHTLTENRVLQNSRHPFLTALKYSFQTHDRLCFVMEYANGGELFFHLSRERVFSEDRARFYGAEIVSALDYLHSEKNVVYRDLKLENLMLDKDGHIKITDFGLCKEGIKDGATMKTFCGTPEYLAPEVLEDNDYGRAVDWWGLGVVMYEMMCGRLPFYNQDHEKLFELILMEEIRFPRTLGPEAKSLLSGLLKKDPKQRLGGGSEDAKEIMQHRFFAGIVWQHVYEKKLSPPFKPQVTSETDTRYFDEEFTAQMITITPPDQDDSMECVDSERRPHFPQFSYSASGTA

[12] = molecular target: Protein kinase C alpha type (Homo sapiens) (UniProt P17252); assay: Percentage activity of human PKC alpha -His in the presence of 10 uM of compound and 10 uM of ATP in comparison with control
[13] = molecular target: Protein kinase C beta type (Homo sapiens) (UniProt P05771); assay: Percentage activity of human PKC betaII -His in the presence of 10 uM of compound and 10 uM of ATP in comparison with control
Sequence of Protein kinase C beta type (Homo sapiens) (P05771 2-671 limits assumed): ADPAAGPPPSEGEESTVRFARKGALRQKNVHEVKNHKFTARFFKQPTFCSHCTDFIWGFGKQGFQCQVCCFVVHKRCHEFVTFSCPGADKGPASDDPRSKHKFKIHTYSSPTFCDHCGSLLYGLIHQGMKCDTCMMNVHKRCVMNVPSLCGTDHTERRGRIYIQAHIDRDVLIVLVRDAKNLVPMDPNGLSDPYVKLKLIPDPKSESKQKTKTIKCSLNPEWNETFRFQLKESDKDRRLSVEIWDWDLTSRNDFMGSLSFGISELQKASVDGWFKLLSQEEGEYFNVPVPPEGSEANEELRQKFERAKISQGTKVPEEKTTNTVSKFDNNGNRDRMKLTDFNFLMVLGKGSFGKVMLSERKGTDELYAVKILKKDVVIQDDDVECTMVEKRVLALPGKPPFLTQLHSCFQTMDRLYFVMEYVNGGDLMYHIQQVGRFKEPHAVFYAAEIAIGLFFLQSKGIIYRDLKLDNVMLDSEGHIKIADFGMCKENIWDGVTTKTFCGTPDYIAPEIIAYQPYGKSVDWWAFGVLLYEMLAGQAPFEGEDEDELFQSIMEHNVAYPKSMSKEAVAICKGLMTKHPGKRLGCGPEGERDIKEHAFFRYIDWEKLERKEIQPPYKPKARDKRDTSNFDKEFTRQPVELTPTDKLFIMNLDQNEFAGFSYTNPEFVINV

[14] = species: Homo sapiens; assay: Percentage activity of human Rsk2 in the presence of 10 uM of compound and 10 uM of ATP in comparison with control
[15] = molecular target: Protein kinase C theta type (Homo sapiens) (UniProt Q04759); assay: Percentage activity of human PKC theta in the presence of 10 uM of compound and 10 uM of ATP in comparison with control
Sequence of Protein kinase C theta type (Homo sapiens) (Q04759 whole entry, looked up): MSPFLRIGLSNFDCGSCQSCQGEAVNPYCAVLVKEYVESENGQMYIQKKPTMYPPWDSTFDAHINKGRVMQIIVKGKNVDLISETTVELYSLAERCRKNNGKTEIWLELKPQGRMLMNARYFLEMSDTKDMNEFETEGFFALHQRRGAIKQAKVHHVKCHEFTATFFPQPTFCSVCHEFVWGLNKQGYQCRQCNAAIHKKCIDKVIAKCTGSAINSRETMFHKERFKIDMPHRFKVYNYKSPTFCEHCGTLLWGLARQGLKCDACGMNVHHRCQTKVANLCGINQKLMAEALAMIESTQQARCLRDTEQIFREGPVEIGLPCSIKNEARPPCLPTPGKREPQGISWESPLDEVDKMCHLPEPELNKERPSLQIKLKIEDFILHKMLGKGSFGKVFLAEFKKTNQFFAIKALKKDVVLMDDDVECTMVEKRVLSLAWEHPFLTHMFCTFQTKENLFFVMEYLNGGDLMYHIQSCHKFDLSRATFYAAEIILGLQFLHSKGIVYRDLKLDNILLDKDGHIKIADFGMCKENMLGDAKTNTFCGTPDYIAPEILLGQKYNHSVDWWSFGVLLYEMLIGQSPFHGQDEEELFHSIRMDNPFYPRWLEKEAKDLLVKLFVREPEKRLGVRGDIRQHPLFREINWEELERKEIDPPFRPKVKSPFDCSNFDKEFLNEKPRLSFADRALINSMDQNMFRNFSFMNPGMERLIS

[16] = molecular target: Serine/threonine-protein kinase Chk1 (Homo sapiens) (UniProt O14757); assay: Percentage activity of human CHK1 in the presence of 10 uM of compound and 10 uM of ATP in comparison with control
[17] = molecular target: Aurora kinase A (Homo sapiens) (UniProt O14965); assay: Percentage activity of human Aurora-A in the presence of 10 uM of compound and 10 uM of ATP in comparison with control
[18] = molecular target: Serine/threonine-protein kinase PAK 2 (Homo sapiens) (UniProt Q13177); assay: Percentage activity of human PAK2 in the presence of 10 uM of compound and 10 uM of ATP in comparison with control
Sequence of Serine/threonine-protein kinase PAK 2 (Homo sapiens) (Q13177 whole entry): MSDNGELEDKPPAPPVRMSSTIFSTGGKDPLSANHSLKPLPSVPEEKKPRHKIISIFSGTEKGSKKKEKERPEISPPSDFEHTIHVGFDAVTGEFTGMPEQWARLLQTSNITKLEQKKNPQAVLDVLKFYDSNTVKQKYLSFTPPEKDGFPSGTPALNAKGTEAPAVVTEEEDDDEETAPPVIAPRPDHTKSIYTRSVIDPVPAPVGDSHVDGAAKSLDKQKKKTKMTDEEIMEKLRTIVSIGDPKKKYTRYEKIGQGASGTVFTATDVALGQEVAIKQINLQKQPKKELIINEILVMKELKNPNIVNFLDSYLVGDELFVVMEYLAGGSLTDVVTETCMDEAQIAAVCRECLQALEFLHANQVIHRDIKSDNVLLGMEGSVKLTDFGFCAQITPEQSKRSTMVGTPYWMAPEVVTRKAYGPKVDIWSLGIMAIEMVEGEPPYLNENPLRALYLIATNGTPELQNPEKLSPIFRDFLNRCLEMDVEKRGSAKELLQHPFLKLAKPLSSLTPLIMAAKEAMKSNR

[19] = species: Rattus norvegicus; assay: Percentage activity of rat AMPK in the presence of 10 uM of compound and 10 uM of ATP in comparison with control
[20] = molecular target: Casein kinase II (Homo sapiens) (UniProt P67870+P68400+P19784); assay: Percentage activity of human CK2 in the presence of 10 uM of compound and 10 uM of ATP in comparison with control; assay type: protein-complex assay
[21] = molecular target: Ribosomal protein S6 kinase (P70S6K) (Homo sapiens) (UniProt Q9UBS0+P23443); assay: Percentage activity of human p70S6K in the presence of 10 uM of compound and 10 uM of ATP in comparison with control; assay type: protein-complex assay
[22] = molecular target: cAMP-dependent protein kinase (PKA) (Homo sapiens) (UniProt P22694+P17612+P22612); assay: Percentage activity of human PKA in the presence of 10 uM of compound and 10 uM of ATP in comparison with control; assay type: protein assay
[23] = molecular target: Dual specificity mitogen-activated protein kinase kinase 7 (Homo sapiens) (UniProt O14733); assay: Percentage activity of human MKK7 beta in the presence of 10 uM of compound and 10 uM of ATP in comparison with control
[24] = test system: SCG; assay: Cell activity of JNK inhibitors in neuronal apoptosis assay in SCG cells, percentage rescued neurons at 10uM compound concentration after 48 hours; assay type: functional, Rattus norvegicus
Summary of the method: (§1)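 They were cultured in Leibowitz medium with 5% rat serum, 0.75 µg/mL NGF 7S and arabinosine C 10^-5 M. On day 4, medium was switched to 10 µg/mL anti-NGF antibody without NGF or AraC, with inhibitor in 1% DMSO. After 24 h, cells were refed initial medium minus AraC. After another 24 h, viability was read by MTT (0.5 mg/mL, 30 min, 37 °C), OD 590 nm.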

[25] = test system: SCG; assay: Cell activity of JNK inhibitors in neuronal apoptosis assay in SCG cells, percentage rescued neurons at 3uM compound concentration after 24 hours; assay type: functional, Rattus norvegicus
[26] = test system: SCG; assay: Cell activity of JNK inhibitors in neuronal apoptosis assay in SCG cells, percentage rescued neurons at 1uM compound concentration after 48 hours; assay type: functional, Rattus norvegicus; summary of the method: as §1
[27] = molecular target: Platelet-derived growth factor receptor beta (Homo sapiens) (UniProt P09619); assay: Percentage activity of human PDGFR beta in the presence of 10 uM of compound and 10 uM of ATP in comparison with control
Sequence of Platelet-derived growth factor receptor beta (Homo sapiens) (P09619 whole entry): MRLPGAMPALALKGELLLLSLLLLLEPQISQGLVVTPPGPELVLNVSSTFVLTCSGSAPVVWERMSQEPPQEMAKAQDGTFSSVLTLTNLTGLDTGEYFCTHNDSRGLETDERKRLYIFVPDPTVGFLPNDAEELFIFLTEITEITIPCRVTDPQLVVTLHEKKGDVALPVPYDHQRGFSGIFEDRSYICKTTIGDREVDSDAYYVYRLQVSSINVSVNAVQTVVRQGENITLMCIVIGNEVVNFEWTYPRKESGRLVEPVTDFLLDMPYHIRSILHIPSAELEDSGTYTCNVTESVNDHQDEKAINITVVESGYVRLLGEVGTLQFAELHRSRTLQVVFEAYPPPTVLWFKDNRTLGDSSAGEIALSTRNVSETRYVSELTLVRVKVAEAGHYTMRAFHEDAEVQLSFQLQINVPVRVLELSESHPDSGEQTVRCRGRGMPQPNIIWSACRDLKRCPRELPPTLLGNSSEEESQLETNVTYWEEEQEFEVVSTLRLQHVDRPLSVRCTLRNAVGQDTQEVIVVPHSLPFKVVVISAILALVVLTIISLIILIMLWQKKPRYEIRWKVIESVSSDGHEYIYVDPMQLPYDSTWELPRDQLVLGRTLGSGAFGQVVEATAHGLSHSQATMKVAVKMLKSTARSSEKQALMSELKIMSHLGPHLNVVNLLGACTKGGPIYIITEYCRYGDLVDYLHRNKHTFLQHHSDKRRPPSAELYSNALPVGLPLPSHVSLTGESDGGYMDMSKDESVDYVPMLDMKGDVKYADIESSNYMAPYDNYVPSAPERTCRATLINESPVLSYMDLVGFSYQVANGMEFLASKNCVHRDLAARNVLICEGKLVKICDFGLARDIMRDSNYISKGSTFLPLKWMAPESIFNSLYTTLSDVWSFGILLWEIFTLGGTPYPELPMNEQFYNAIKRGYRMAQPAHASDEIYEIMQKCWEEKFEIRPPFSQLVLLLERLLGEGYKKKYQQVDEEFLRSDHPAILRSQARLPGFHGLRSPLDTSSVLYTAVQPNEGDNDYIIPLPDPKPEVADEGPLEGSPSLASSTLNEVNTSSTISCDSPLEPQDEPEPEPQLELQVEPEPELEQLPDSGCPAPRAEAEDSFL

[28] = molecular target: BDNF/NT-3 growth factors receptor TrkB (Homo sapiens) (UniProt Q16620); assay: Percentage activity of human TrkB in the presence of 10 uM of compound and 10 uM of ATP in comparison with control

Sequence of Dual specificity mitogen-activated protein kinase kinase 6 (Homo sapiens) (P52564 whole entry): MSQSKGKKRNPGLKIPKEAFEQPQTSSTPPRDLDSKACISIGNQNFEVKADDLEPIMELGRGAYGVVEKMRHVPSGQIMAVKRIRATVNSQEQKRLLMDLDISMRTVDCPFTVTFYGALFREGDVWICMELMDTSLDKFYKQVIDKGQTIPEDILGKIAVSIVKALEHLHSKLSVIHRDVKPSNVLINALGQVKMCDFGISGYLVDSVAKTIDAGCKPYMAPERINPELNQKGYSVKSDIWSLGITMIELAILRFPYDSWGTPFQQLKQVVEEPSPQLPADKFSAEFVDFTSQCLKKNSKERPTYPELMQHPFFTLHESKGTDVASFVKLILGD

Activity [1]: 106%
Activity [2]: 98%
Activity [3]: 92%
Activity [4]: 130%
Activity [5]: 79%
Activity [6]: 106%
Activity [7]: 101%
Activity [8]: 74%
Activity [9]: 74%
IC50 [10]: 0.65 µM
Activity [11]: 51%
Activity [12]: 101%
Activity [13]: 88%
Activity [14]: 77%
Activity [15]: 113%
Activity [16]: 130%
Activity [17]: 79%
Activity [18]: 88%
Activity [19]: 90%
Activity [20]: 99%
Activity [21]: 77%
Activity [22]: 78%
Activity [23]: 121%
Activity [27]: 91%
Activity [28]: 83%
Structure (SMILES): O=C(NCc1ccc(S(=O)(=O)N2CCC(n3nnc4ccccc43)CC2)s1)c1ccc(Cl)cc1
Rescued neurons [24]: 56%
Rescued neurons [25]: 22.9%
Rescued neurons [26]: 2.2%
